≈ marks a conversion by molar mass, not a printed value.

We go through two compounds from ChEMBL document CHEMBL2401705, “Discovery of triazines as potent, selective and orally active PDE4 inhibitors” (Bioorg Med Chem Lett, 2013).

One series has as its target Phosphodiesterase 4 (Homo sapiens, UniProt P27815+Q08499+Q07343+Q08493). Description: Inhibition of PDE4 (unknown origin). It is filed as protein assay.
Series [1] concerns Mustela putorius furo. Description: Toxicity in po dosed ferret assessed as first emetic dose by measuring occurrence of vomiting episode after 6 hrs. It is filed as organism-based. The note with it: in vivo. In a few lines: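 Ferrets were given oral doses and watched for 6 h after administration for a vomiting episode; the first emetic dose was reported in mg/kg.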
In another series the target is serum albumin (Homo sapiens, UniProt P02768). Description: Binding affinity to human serum albumin. The note with it: read-out: PB (converted). It is filed as ADME.
For series [2], the system named is Mustela putorius furo. Description: Inhibition of LPS-induced neutrophilia in ferret COPD model BAL-fluid at 0.1 mg/kg, po. Type of series: functional. In a few lines:
(§1)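 Ferrets challenged by LPS inhalation, with compound given orally. Read-out is the change in neutrophil count in bronchoalveolar lavage fluid, expressed as percentage inhibition.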

Series [3] relates to Mustela putorius furo. Description: Inhibition of LPS-induced neutrophilia in ferret COPD model BAL-fluid at 0.01 mg/kg, po. It is filed as functional. In a few lines: as §1
The next series relates to PBMC. Description: Inhibition of TNFalpha production in human PBMC. Type of series: functional, cell-based.
The next series concerns Blood. Description: Inhibition of TNFalpha production in human whole blood. It is filed as functional, tissue-based.
Another series relates to Rattus norvegicus. Description: Inhibition of LPS-induced neutrophil accumulation in rat lung at 0.1 mg/kg, po. It is filed as functional.
The nature of series [4]: Intrinsic clearance in human liver microsomes. The note with it: read-out: CLH. It is filed as ADME, Microsome. (Liver microsomes are a subcellular fraction often used to study metabolism.)
The target of a further series is hERG (KCNH2) (Homo sapiens, UniProt Q12809). Description: Inhibition of human ERG at 10 uM. In a few lines:
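hERG measured in a binding assay, reported as percent inhibition at 10 µM.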

Series [5] is described as follows: Intrinsic clearance in dog liver microsomes. Type of series: ADME, Canis lupus familiaris, Microsome. The conditions noted are these: read-out: CLH.
A short description of series [6]: Cmax in rat at 3 mg/kg, po. Type of series: ADME, organism-based. Also noted: dose 3 mg/kg, route oral. The conditions noted are these: in vivo.
A short description of series [7]: Volume of distribution in rat at 3 mg/kg. It is filed as ADME, organism-based. The arrangement: dose 3 mg/kg. The conditions noted are these: in vivo.
A short description of series [8]: Half life in rat at 3 mg/kg, iv. Type of series: ADME, organism-based. The arrangement: dose 3 mg/kg, route intravenous. The note with it: in vivo.
A short description of series [9]: Oral bioavailability in rat. Type of series: ADME, organism-based. The note with it: in vivo.
Series [10] is described as follows: Clearance in rat at 3 mg/kg, iv. The note with it: in vivo. Also noted: dose 3 mg/kg, route intravenous. Type of series: ADME, organism-based.
Series [11] is described as follows: Inhibition of bovine retina PDE6. Also noted: species or system Bos taurus.
In series [12] the target is cAMP and cAMP-inhibited cGMP 3',5'-cyclic phosphodiesterase 10A (Homo sapiens, UniProt Q9Y233). Description: Inhibition of human recombinant PDE10A.
Series [13] concerns the target Dual 3',5'-cyclic-AMP and -GMP phosphodiesterase 11A (Homo sapiens, UniProt Q9HCR9). Description: Inhibition of human recombinant PDE11A.
Series [14] deals with High affinity cAMP-specific and IBMX-insensitive 3',5'-cyclic phosphodiesterase 8A (Homo sapiens, UniProt O60658). Description: Inhibition of human recombinant PDE8A.
The target of series [15] is High affinity cGMP-specific 3',5'-cyclic phosphodiesterase 9A (Homo sapiens, UniProt O76083). Description: Inhibition of human recombinant PDE9A.
For series [16], the target named is cGMP-specific 3',5'-cyclic phosphodiesterase (Homo sapiens, UniProt O76074). Description: Inhibition of human recombinant PDE5A.
Series [17] addresses cGMP-inhibited 3',5'-cyclic phosphodiesterase 3A (Homo sapiens, UniProt Q14432). Description: Inhibition of human recombinant PDE3A.
The target in series [18] is cGMP-dependent 3',5'-cyclic phosphodiesterase (Homo sapiens, UniProt O00408). Description: Inhibition of human recombinant PDE2A.
Series [19] concerns the target Dual specificity calcium/calmodulin-dependent 3',5'-cyclic nucleotide phosphodiesterase 1B (Homo sapiens, UniProt Q01064). Description: Inhibition of human recombinant PDE1B.
Series [20] concerns the target 3',5'-cyclic-AMP phosphodiesterase 4B (Homo sapiens, UniProt Q07343). Description: Inhibition of full length PDE4B1 (unknown origin).
Series [21] addresses 3',5'-cyclic-AMP phosphodiesterase 4D (Rattus norvegicus, UniProt P14270). Description: Inhibition of rat PDE4D3.
Series [22] is described as follows: Inhibition of CYP3A4D (unknown origin). It is filed as ADME, Homo sapiens.
Series [23] can be described thus: Inhibition of CYP3A4Q (unknown origin). It is filed as ADME, Homo sapiens.
Another series concerns the target Cytochrome P450 2D6 (Homo sapiens, UniProt P10635). Description: Inhibition of CYP2D6 (unknown origin). Type of series: ADME.
The nature of series [24]: Inhibition of CYP3A4B (unknown origin). It is filed as ADME, Homo sapiens.
Another series deals with Cytochrome P450 2A6 (Homo sapiens, UniProt P11509). Description: Inhibition of CYP2A6 (unknown origin). It is filed as ADME.
The next series has as its target Cytochrome P450 2C9 (Homo sapiens, UniProt P11712). Description: Inhibition of CYP2C9 (unknown origin). Type of series: ADME.
Another series deals with Cytochrome P450 2C19 (Homo sapiens, UniProt P33261). Description: Inhibition of CYP2C19 (unknown origin). Type of series: ADME.
The target of another series is Cytochrome P450 1A1 (Homo sapiens, UniProt P04798). Description: Inhibition of CYP1A1 (unknown origin). Type of series: ADME.
Another series addresses Cytochrome P450 1A2 (Homo sapiens, UniProt P05177). Description: Inhibition of CYP1A2 (unknown origin). Type of series: ADME.
Series [25] can be described thus: Aqueous solubility of the compound at pH 7.4. The conditions noted are these: buffer.
Series [26] can be described thus: Intrinsic clearance in rat liver microsomes. Type of series: ADME, Microsome. The conditions noted are these: read-out: CLH.
Series [27] has as its target 3',5'-cyclic-AMP phosphodiesterase 4A (Homo sapiens, UniProt P27815). Description: Inhibition of human full length PDE4A4 expressed in baculovirus infected sf21 cells.

Chain of cAMP and cAMP-inhibited cGMP 3',5'-cyclic phosphodiesterase 10A (Q9Y233 whole entry): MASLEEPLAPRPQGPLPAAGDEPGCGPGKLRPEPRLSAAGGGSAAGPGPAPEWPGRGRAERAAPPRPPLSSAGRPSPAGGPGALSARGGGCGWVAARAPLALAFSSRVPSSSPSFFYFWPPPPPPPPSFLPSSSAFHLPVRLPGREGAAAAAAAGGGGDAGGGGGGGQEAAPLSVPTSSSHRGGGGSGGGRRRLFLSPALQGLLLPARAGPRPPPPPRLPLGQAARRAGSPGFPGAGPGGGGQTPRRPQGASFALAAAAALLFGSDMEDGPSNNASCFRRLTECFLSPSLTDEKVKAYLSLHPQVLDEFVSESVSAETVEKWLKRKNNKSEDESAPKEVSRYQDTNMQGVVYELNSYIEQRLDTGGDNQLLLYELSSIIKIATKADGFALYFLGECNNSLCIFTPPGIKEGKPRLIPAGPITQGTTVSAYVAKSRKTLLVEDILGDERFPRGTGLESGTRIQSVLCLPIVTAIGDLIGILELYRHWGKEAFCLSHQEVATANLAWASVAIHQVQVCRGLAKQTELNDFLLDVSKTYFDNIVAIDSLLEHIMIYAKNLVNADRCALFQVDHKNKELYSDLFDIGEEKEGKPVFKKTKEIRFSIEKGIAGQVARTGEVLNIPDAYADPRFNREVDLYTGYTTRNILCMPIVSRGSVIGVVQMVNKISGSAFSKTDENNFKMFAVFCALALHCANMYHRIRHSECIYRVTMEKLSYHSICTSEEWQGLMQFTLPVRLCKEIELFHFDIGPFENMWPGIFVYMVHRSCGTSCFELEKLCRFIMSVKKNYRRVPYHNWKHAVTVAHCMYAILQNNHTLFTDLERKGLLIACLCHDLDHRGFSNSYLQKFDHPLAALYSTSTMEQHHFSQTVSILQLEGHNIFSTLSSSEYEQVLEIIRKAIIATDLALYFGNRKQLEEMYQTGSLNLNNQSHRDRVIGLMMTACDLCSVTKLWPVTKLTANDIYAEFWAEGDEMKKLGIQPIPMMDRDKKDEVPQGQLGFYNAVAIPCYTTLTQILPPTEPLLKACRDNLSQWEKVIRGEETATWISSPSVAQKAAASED
Chain of Dual 3',5'-cyclic-AMP and -GMP phosphodiesterase 11A (Q9HCR9 whole entry): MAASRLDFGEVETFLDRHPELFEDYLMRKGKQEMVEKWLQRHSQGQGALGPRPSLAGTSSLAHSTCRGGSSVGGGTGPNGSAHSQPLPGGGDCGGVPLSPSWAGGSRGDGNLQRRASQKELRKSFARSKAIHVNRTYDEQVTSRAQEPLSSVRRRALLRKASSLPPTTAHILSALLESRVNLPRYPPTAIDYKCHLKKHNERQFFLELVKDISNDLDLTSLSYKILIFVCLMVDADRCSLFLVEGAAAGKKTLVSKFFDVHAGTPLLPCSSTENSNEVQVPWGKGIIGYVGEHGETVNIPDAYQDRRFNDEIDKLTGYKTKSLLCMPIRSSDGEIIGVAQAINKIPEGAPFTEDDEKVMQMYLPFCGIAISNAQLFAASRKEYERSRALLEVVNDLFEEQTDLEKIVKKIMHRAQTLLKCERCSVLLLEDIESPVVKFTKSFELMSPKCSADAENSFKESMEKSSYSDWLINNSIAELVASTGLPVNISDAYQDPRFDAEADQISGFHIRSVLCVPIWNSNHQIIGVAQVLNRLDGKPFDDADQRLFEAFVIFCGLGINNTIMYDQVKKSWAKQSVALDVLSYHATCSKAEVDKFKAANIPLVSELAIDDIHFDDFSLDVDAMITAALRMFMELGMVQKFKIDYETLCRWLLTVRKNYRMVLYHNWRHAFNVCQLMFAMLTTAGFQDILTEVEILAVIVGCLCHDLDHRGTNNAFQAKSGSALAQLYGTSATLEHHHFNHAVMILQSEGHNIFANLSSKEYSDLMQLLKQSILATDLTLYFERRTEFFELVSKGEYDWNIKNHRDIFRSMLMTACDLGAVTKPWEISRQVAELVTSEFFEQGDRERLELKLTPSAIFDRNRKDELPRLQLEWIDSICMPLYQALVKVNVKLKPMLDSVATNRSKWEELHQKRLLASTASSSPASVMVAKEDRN
Chain of Cytochrome P450 1A2 (P05177 whole entry): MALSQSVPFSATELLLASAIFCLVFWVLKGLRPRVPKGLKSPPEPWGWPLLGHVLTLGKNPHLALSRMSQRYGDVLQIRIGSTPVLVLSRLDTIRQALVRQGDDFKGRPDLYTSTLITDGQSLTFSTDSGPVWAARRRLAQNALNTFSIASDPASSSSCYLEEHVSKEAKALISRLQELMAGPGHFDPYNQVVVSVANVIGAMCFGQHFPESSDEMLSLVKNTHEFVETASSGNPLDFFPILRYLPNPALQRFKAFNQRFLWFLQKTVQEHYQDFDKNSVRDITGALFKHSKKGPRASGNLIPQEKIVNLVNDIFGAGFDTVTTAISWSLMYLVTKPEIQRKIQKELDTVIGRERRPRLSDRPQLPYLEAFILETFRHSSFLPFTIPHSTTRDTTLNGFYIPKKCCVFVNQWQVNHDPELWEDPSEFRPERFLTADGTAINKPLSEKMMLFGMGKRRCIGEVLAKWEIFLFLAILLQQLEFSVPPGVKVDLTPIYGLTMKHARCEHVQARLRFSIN
Chain of Cytochrome P450 2A6 (P11509 whole entry): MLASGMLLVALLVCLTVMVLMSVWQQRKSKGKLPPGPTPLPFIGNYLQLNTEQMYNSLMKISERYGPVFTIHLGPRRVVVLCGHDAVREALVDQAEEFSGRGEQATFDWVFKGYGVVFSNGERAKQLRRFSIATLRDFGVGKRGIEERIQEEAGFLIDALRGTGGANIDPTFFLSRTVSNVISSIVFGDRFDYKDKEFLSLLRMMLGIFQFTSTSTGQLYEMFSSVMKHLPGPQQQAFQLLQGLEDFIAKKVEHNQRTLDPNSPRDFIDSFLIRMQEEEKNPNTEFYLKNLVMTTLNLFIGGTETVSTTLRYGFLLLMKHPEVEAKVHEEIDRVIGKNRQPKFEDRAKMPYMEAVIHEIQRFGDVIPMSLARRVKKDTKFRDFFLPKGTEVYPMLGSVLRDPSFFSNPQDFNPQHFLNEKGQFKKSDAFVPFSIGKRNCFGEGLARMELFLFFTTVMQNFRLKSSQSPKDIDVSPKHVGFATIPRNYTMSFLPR
Chain of 3',5'-cyclic-AMP phosphodiesterase 4D (P14270 whole entry): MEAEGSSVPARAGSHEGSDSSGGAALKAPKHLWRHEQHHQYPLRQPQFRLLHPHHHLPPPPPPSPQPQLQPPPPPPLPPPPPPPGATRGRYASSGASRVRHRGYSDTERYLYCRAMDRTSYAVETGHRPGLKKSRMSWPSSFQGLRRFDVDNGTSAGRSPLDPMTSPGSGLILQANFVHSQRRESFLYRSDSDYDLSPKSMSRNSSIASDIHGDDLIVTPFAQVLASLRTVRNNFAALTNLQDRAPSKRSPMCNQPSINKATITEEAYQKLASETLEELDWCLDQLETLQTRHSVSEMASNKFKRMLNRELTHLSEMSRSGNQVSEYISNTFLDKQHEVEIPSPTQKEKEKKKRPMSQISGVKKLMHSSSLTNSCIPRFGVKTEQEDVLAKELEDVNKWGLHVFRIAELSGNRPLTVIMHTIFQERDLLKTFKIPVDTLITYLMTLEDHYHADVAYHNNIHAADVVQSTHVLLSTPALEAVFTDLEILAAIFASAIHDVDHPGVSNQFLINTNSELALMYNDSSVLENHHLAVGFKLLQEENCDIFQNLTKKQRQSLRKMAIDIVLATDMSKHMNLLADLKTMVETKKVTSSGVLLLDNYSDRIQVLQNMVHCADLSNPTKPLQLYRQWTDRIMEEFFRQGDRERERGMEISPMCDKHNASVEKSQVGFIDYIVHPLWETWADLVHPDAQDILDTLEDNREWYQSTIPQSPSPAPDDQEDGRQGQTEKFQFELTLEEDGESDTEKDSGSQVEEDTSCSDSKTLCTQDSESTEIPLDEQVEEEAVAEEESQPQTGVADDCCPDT
Chain of Dual specificity calcium/calmodulin-dependent 3',5'-cyclic nucleotide phosphodiesterase 1B (Q01064 whole entry): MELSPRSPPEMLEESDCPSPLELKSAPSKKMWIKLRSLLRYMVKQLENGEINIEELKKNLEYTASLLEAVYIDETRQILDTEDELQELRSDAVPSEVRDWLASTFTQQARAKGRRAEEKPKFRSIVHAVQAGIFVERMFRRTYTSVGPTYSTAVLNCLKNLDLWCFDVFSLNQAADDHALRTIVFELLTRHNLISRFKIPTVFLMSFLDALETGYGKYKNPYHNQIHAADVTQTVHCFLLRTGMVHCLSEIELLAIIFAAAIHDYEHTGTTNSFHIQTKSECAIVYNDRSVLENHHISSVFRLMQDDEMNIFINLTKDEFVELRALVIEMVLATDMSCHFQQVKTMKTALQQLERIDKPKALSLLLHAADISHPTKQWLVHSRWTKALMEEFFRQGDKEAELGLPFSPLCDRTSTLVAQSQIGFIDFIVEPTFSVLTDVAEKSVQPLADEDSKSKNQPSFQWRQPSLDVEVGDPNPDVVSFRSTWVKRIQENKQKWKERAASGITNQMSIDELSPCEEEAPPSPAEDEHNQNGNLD
Chain of serum albumin (P02768 whole entry): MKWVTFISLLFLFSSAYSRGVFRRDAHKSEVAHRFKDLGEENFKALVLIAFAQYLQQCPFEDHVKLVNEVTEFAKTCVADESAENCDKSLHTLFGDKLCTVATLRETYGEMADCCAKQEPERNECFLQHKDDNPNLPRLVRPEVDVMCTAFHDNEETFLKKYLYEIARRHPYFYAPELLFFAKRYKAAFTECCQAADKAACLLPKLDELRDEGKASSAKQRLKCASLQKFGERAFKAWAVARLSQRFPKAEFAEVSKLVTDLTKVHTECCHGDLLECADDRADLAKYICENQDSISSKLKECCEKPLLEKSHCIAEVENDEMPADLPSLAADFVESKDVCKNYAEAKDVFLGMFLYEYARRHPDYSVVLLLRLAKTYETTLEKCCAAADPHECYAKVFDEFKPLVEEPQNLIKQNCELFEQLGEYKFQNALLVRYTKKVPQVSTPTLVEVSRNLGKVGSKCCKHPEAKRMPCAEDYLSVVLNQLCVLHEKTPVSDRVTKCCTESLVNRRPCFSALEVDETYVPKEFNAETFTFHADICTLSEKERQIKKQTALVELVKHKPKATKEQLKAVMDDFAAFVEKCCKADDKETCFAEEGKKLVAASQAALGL

For the compound `O=S1(=O)CCN(c2nc(NC3CC3)nc(C3CC3)n2)C1`, the half-maximal inhibitory concentration (IC50) (as a rule, the concentration that gives 50% inhibition) against Phosphodiesterase 4 came to 0.14 µM.

In the case of `CCC(C#N)(CC)Nc1nc(NC)nc(-n2cncn2)n1`, in the series with Mustela putorius furo [1], the Activity amounted to 3 mg/kg. In addition, the fraction unbound on serum albumin is 0.49. Further, the figures for the inhibition in vivo at 0.1 mg/kg in the series on Mustela putorius furo [2] and in the series with Rattus norvegicus were 66% and 41%, respectively. Moreover, 0.01 mg/kg produced 33% inhibition in vivo in the series on Mustela putorius furo [3]. Moreover, the IC50 with PBMC is 0.022 µM; in the series with Blood, 0.055 µM; in series [11], over 1 µM; in series [12] it was over 1 µM; in series [13] it was over 1 µM; in [14], over 1 µM. The IC50 was over 1 µM in series [15]; over 1 µM in series [16]; over 1 µM in series [17]; over 1 µM in series [18]; over 1 µM in series [19]; 0.00087 µM in series [20]. For the same compound, the IC50 was 0.00118 µM in [21]; over 10 µM in series [22]; over 10 µM in series [23]; over 10 µM at Cytochrome P450 2D6; over 10 µM in series [24]; over 10 µM on Cytochrome P450 2A6. The IC50 is over 10 µM on Cytochrome P450 2C9; over 10 µM against Cytochrome P450 2C19; over 10 µM at Cytochrome P450 1A1; over 10 µM on Cytochrome P450 1A2; 0.00081 µM in series [27]. Moreover, the results for the CLint scaled in [4], in series [5] and in series [26] were under 1 mL/min/kg, under 1 mL/min/kg and 26 mL/min/kg, respectively. 10 µM produced 6% inhibition against hERG (KCNH2). Moreover, the highest level in series [6] (Cmax) was 669 ng/mL. Besides, in [7], the Vd (as a rule, a proportionality between amount in the body and measured concentration, not a real space) was 0.5 L/kg. The half-life (usually how long it takes for the measured level to halve) in series [8] was 1.7 h. Besides, the bioavailability – broadly, the share of a dose that reaches the circulation, judged against a reference dose that is usually intravenous – in [9] came to 41%. Besides, in [10], the clearance (usually a measure of how efficiently the substance is removed, as volume per time) stood at 3.3 mL/min/kg. Further, the solubility (in general, the concentration that dissolves in the medium under given conditions) in series [25] came to 165 µg/mL (≈ 574 µM).
